Drawing on ChEMBL document CHEMBL1629418, “Spiroimidazolidinone NPC1L1 inhibitors. Part 2: structure-activity studies and in vivo efficacy” (Bioorg Med Chem Lett, 2010), this text covers inhibition in vivo, IC50 and Activity for 25 compounds.

pIC50: −log10 of the molar value.

For orientation: inhibition in vivo means the drop in the measured response relative to a control, in per cent. A low value points to a response near the control. Usually pIC50 stands for the negative decadic logarithm of the IC50, by convention in mol/L. A high value points to a small IC50. By IC50 is commonly meant the point on the concentration scale where inhibition reaches its midpoint. Higher therefore signals weaker potency in that assay.

Experiment [1] relates to Mus musculus. As to the kind of experiment: Inhibition of cholesterol-absorption in mouse at 10 mg/kg, po. It counts as functional. The method in brief:
(§1)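 Male C57BL/6 mice received compound orally as a suspension in 0.2 mL of 0.25% methocel. After 30 min, mice were given 0.2 mL oral [3H]cholesterol in IntraLipid. Mice were euthanized at 1.5 h or 5 h. Plasma [3H]cholesterol was counted from cardiac-puncture blood; liver was saponified for [3H]cholesterol. Six data points per dose were averaged; % inhibition reported.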

Experiment [2] concerns Mus musculus. The experiment can be described thus: Inhibition of cholesterol-absorption in mouse liver at 100 mg/kg, po. It counts as functional. The method in brief: as §1
Experiment [3] concerns Mus musculus. The experiment can be described thus: Inhibition of cholesterol-absorption in mouse plasma at 100 mg/kg, po. It counts as functional. Summed up: as §1
Experiment [4] addresses T1, NPC1-like intracellular cholesterol transporter 1 (Homo sapiens, UniProt Q9UHC9).
T1 sequence (Q9UHC9 whole entry): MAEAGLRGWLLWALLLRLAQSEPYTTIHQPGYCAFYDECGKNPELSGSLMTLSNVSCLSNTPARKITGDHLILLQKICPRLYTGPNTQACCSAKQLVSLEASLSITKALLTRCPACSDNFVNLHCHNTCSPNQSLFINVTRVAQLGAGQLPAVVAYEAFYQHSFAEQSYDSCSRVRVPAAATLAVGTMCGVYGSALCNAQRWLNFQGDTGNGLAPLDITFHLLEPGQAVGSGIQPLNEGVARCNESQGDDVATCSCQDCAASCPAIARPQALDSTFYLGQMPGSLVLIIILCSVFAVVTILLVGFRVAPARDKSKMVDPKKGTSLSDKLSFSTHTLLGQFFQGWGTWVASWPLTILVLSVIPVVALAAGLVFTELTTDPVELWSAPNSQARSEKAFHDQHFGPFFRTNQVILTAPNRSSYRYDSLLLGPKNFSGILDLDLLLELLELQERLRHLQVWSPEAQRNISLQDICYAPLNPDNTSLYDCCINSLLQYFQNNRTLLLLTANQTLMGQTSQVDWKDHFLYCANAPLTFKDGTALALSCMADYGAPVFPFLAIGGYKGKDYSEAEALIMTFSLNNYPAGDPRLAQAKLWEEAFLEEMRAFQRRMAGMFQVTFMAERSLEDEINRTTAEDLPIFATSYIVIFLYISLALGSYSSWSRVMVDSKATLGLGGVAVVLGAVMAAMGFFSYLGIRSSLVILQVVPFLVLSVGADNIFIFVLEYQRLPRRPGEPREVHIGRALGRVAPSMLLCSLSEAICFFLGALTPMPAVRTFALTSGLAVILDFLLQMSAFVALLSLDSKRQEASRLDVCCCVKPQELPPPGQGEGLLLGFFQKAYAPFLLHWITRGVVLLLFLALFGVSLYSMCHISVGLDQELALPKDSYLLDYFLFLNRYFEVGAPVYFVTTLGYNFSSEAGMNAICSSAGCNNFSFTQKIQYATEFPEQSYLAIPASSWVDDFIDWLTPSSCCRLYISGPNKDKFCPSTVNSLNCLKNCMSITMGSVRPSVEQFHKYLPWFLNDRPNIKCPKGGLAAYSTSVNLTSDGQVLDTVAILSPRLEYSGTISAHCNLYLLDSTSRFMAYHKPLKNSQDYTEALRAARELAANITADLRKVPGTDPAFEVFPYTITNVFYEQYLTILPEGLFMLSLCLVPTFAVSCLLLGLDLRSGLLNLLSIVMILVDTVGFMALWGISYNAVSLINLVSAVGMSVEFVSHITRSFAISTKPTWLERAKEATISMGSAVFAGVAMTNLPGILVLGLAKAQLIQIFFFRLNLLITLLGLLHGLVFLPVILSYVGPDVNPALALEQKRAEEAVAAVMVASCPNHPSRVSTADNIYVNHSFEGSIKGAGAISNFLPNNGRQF
As to the kind of experiment: Displacement of [35S](2S,3S,4S,5R,6S)-6-(4-((2S,3R)-3-((S)-3-(4-fluorophenyl)-3-hydroxypropyl)-1-(4-(3-(methylsulfonamido)prop-1-ynyl)phenyl)-4-oxoazetidin-2-yl)phenoxy)-3,4,5-trihydroxytetrahydro-2H-pyran-2-carboxylic acid from human NCP1L1 expressed in HEK 293. In kind it is cell-based, HEK293. In general terms: Displacement assays read how much labelled ligand stays bound in the presence of the test substance.

Experiment [5] addresses NPC1-like intracellular cholesterol transporter 1 (Mus musculus) (UniProt Q6T3U4). The experiment can be described thus: Displacement of [35S](2S,3S,4S,5R,6S)-6-(4-((2S,3R)-3-((S)-3-(4-fluorophenyl)-3-hydroxypropyl)-1-(4-(3-(methylsulfonamido)prop-1-ynyl)phenyl)-4-oxoazetidin-2-yl)phenoxy)-3,4,5-trihydroxytetrahydro-2H-pyran-2-carboxylic acid from mouse NCP1L1 expressed in mouse brush border membrane. In kind it is cell membranes.

Experiment [6] has as its system Mus musculus. As to the kind of experiment: Inhibition of [3H]cholesterol absorption in C57BL/6 mouse plasma at 30 mg/kg, po after 1.5 hrs. In kind it is functional. The following applies: C57BL/6, Plasma. Summed up:
as §1

The test system of experiment [7] is Mus musculus. As to the kind of experiment: Inhibition of [3H]cholesterol absorption in C57BL/6 mouse plasma at 100 mg/kg, po after 5 hrs. In kind it is functional. The following applies: C57BL/6, Plasma. Summed up: as §1
The test system of experiment [8] is Mus musculus. The experiment can be described thus: Inhibition of cholesterol-absorption in mouse plasma at 30 mg/kg, po. In kind it is functional. Summed up:
as §1

The test system of experiment [9] is Mus musculus. As to the kind of experiment: Inhibition of [3H]cholesterol absorption in C57BL/6 mouse plasma at 100 mg/kg, po after 1.5 hrs. It counts as functional. The following applies: C57BL/6, Plasma. The method in brief:
as §1

In experiment [10] the test system is Mus musculus. As to the kind of experiment: Inhibition of cholesterol-absorption in mouse plasma at 10 mg/kg, po. It counts as functional. The method in brief:
as §1

The test system of experiment [11] is Mus musculus. The experiment can be described thus: Inhibition of [3H]cholesterol absorption in C57BL/6 mouse plasma at 10 mg/kg, po after 1.5 hrs. It counts as functional. Particulars: C57BL/6, Plasma. The method in brief: as §1
Experiment [12] deals with T2, NPC1-like intracellular cholesterol transporter 1 (Homo sapiens) (UniProt Q9UHC9).
T2 sequence (whole entry): T1 sequence (Q9UHC9 whole entry)
As to the kind of experiment: Binding affinity to human NPC1L1.

For experiment [13], the system named is Mus musculus. As to the kind of experiment: Inhibition of [3H]cholesterol absorption in C57BL/6 mouse plasma at 1 mg/kg, po after 5 hrs. It counts as functional. The following applies: C57BL/6, Plasma. Summed up: as §1
In experiment [14] the test system is Mus musculus. The experiment can be described thus: Inhibition of [3H]cholesterol absorption in C57BL/6 mouse plasma at 1 mg/kg, po after 1.5 hrs. In kind it is functional. Particulars: C57BL/6, Plasma. The method in brief: as §1

Chain of NPC1-like intracellular cholesterol transporter 1 (Mus musculus) (Q6T3U4 21-1333 limits assumed): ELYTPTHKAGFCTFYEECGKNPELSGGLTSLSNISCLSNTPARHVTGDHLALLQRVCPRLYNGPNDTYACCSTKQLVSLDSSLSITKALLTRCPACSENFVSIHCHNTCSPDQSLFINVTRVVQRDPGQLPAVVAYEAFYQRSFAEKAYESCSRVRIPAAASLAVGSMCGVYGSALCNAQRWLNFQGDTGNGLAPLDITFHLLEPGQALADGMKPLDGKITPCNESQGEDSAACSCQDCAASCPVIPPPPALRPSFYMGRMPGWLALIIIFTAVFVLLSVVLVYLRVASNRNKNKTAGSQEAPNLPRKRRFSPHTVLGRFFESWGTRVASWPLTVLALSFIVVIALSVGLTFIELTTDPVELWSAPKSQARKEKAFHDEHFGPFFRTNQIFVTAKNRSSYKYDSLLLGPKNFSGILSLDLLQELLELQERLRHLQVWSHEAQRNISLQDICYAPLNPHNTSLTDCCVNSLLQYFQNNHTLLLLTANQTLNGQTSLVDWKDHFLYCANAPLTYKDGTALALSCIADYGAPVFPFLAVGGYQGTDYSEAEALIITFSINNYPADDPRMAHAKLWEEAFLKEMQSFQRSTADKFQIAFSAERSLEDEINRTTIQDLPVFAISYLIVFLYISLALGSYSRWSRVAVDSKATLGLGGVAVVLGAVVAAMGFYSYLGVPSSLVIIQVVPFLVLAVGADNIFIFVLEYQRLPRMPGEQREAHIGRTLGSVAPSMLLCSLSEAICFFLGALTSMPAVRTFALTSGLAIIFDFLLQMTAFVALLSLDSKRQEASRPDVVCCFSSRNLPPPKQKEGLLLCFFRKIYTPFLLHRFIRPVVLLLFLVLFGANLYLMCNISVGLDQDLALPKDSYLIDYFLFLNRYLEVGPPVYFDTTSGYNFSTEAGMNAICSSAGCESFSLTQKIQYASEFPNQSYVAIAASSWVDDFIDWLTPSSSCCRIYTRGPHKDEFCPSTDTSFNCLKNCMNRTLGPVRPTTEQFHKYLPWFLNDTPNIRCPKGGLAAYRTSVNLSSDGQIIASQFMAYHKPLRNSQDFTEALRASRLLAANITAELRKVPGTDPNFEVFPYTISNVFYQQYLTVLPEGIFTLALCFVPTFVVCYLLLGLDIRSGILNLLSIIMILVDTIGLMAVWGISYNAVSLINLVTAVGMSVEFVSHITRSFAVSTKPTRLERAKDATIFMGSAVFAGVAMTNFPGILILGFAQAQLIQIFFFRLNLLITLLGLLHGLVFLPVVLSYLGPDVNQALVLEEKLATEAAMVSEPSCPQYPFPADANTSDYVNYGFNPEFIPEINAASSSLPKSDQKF

As for `COC(=O)CCCNC(=O)CN1CN(c2ccccc2)C2(CCN(C(=O)c3ccc(C(C)(C)C)cc3)CC2)C1=O`, the inhibition in vivo at 10 mg/kg with Mus musculus [1] came to 35%.

Take `CS(=O)(=O)NCCCNC(=O)CN1CN(c2ccccc2)C2(CCN(C(=O)c3ccc(C4CCCCC4)cc3)CC2)C1=O`: the inhibition in vivo at 100 mg/kg with Mus musculus [2] and in the experiment with Mus musculus [3] was less than 5% throughout. Moreover, testing at 10 mg/kg with Mus musculus [1] gave an inhibition in vivo of 42%. Also, the pIC50 in [4] is 5.60.

`O=C(CN1CN(c2ccccc2)C2(CCN(C(=O)c3ccc(C4CCCCC4)cc3)CC2)C1=O)N1CCN(C(=O)c2ccccc2)CC1`: the inhibition in vivo at 100 mg/kg in the experiment with Mus musculus [2] came to 46%; in the experiment with Mus musculus [3] it was 52%. For the same compound, the IC50 in [5] was 19 µM. The negative-log IC50 (pIC50) in experiment [4] was 5.32.

Take `O=C(CN1CN(c2ccccc2)C2(CCN(C(=O)c3ccc(C4CCCCC4)cc3)CC2)C1=O)NCCCO`: the inhibition in vivo at 100 mg/kg in the experiment on Mus musculus [2] was found to be 70%; in the experiment on Mus musculus [3], 43%. For the same compound, the inhibition in vivo at 10 mg/kg in the experiment on Mus musculus [1] was 42%. The compound also showed a pIC50 in [4] of 4.85.

Regarding `O=C(CN1CN(c2ccccc2)C2(CCN(C(=O)c3ccc(C4CCCCC4)cc3)CC2)C1=O)NCCCCO`, at 10 mg/kg the inhibition in vivo with Mus musculus [1] was 52%. This compound gave a pIC50 in experiment [4] of 5.77.

As to `CC(C)(C)OC(=O)N1CCN(C(=O)CN2CN(c3ccccc3)C3(CCN(C(=O)c4ccc(C5CCCCC5)cc4)CC3)C2=O)CC1`, the inhibition in vivo at 100 mg/kg was found to be 58% with Mus musculus [2] and 4.5% in the experiment on Mus musculus [3]. The same compound had an IC50 in experiment [5] of 49 µM. The compound also had a pIC50 in [4] of 5.46.

In the case of `CCc1nn(CC)c(C2CCN(C(=O)CN3CN(c4ccccc4)C4(CCN(C(=O)c5ccc(C(C)(C)C)cc5)CC4)C3=O)CC2)c1C`, the inhibition in vivo at 30 mg/kg in the experiment with Mus musculus [6] and with Mus musculus [8] was 48% each time. The inhibition in vivo at 100 mg/kg in the experiment with Mus musculus [7] was 67%; with Mus musculus [3], 62%; with Mus musculus [9] it was 62%. The same compound yielded an IC50 in [5] of 40 µM. The compound further had a negative logarithm of the IC50 (pIC50) in [4] of 5.60. In addition, the inhibition in vivo at 10 mg/kg in the experiment on Mus musculus [10] and in the experiment on Mus musculus [11] was 35% throughout.

In the experiment on Mus musculus [1], `CC(C)(C)OC(=O)NCCCCNC(=O)CN1CN(c2ccccc2)C2(CCN(C(=O)c3ccc(C(C)(C)C)cc3)CC2)C1=O` yielded an inhibition in vivo at 10 mg/kg of 7%.

The compound `NCCCNC(=O)CN1CN(c2ccccc2)C2(CCN(C(=O)c3ccc(C4CCCCC4)cc3)CC2)C1=O` gave a negative logarithm of the IC50 (pIC50) in experiment [4] of 5.51.

In experiment [4], `NCCNC(=O)CN1CN(c2ccccc2)C2(CCN(C(=O)c3ccc(C4CCCCC4)cc3)CC2)C1=O` gave a pIC50 of 4.58.

Regarding `CC(C)(C)c1ccc(C(=O)N2CCC3(CC2)C(=O)N(CC(=O)N2CCCCC2)CN3c2ccccc2)cc1`, the Activity in experiment [12] amounted to 2.5 µM.

In the case of `CC(C)(C)c1ccc(C(=O)N2CCC3(CC2)C(=O)N(CC(=O)NCCCCCN)CN3c2ccccc2)cc1`, the negative logarithm of the IC50 (pIC50) in experiment [4] is 5.11.

`CC(C)(C)OC(=O)N1CCN(C(=O)CN2CN(c3ccccc3)C3(CCN(C(=O)c4ccc(C(C)(C)C)cc4)CC3)C2=O)CC1`: in experiment [5], the IC50 came out at 49 µM. The pIC50 in [4] was 6.00.

`CCOC(=O)C1CCCN(C(=O)CN2CN(c3ccccc3)C3(CCN(C(=O)c4ccc(C5CCCCC5)cc4)CC3)C2=O)C1` (stereo not drawn) had a pIC50 in experiment [4] of 5.38.

Turning to `CC(C)(C)c1ccc(C(=O)N2CCC3(CC2)C(=O)N(CC(=O)NCCC(=O)O)CN3c2ccccc2)cc1`, the pIC50 in experiment [4] is 4.63.

Take `O=C(CN1CN(c2ccccc2)C2(CCN(C(=O)c3ccc(C4CCCCC4)cc3)CC2)C1=O)N1CCCCC1`: the negative logarithm of the IC50 (pIC50) in experiment [4] is 5.96.

For the compound `CC(C)(C)c1ccc(C(=O)N2CCC3(CC2)C(=O)N(CC(=O)N2CCNCC2)CN3c2ccccc2)cc1`, the pIC50 in [4] was 4.66.

In turn, `CC(C)(C)OC(=O)NC1CCCN(C(=O)CN2CN(c3ccccc3)C3(CCN(C(=O)c4ccc(C5CCCCC5)cc4)CC3)C2=O)C1` (stereo not drawn) had a negative-log IC50 (pIC50) in experiment [4] of 5.36.

As to `CCn1nc(Cc2ccccc2)cc1C1CCN(C(=O)CN2CN(c3ccccc3)C3(CCN(C(=O)c4ccc(C(C)(C)C)cc4)CC3)C2=O)CC1`, the pIC50 in [4] was 5.19.

As to `CS(=O)(=O)NCCNC(=O)CN1CN(c2ccccc2)C2(CCN(C(=O)c3ccc(C4CCCCC4)cc3)CC2)C1=O`, the pIC50 in [4] is 5.15.

For the compound `CC1CCCN(C(=O)CN2CN(c3ccccc3)C3(CCN(C(=O)c4ccc(C5CCCCC5)cc4)CC3)C2=O)C1` (stereo not drawn), the negative logarithm of the IC50 (pIC50) in experiment [4] is 5.44.

On to `CC(C)(C)c1ccc(C(=O)N2CCC3(CC2)C(=O)N(CC(=O)NCCCO)CN3c2ccccc2)cc1`, for which, in [4], the pIC50 is 4.63.

In the experiment on Mus musculus [1], `COC(=O)CCNC(=O)CN1CN(c2ccccc2)C2(CCN(C(=O)c3ccc(C(C)(C)C)cc3)CC2)C1=O` showed an inhibition in vivo at 10 mg/kg of 44%.

With `O=C1[C@H](CC[C@H](O)c2ccc(F)cc2)[C@@H](c2ccc(O)cc2)N1c1ccc(F)cc1` [EZETIMIBE], the inhibition in vivo at 1 mg/kg in the experiment with Mus musculus [13] came to 90%; in the experiment with Mus musculus [14], 7%.

Take `CC(C)(C)c1ccc(C(=O)N2CCC3(CC2)C(=O)N(CC(=O)NCCN)CN3c2ccccc2)cc1`: in experiment [4], the negative-log IC50 (pIC50) was 4.23.
